The term LD50 denotes the dose expected to kill half of the subjects tested. A high value points to a less toxic substance.

One series addresses Acrosin (Homo sapiens, UniProt P10323). The experiment in a line: Inhibition of human acrosin and control activity being 11.3 umol/min/mg. As to conditions: read-out: I50.
Another series addresses Serine protease 1 (Homo sapiens, UniProt P07477). As to the kind of experiment: Inhibition of human trypsin and the control activity being 7.3 umol/min/mg. The settings on record: read-out: I50.
Series [1] is described as follows: Lethal dose that produces death in 50% of mice within 24 hr after acute treatment. The settings on record: mouse, in vivo. The class given is toxicity, organism-based. In short, it runs like this: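 Mature male Swiss Webster albino mice, minimum body weight 25 g; compounds suspended in 5% gum acacia and given as a single intraperitoneal injection at 0.1 mL/10 g body weight. Deaths scored within 24 h. LD50 taken from dose-response curves by the Litchfield and Wilcoxon method, with 95% confidence limits.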

Some results are limits rather than exact numbers.

Chain of Serine protease 1 (P07477 whole entry): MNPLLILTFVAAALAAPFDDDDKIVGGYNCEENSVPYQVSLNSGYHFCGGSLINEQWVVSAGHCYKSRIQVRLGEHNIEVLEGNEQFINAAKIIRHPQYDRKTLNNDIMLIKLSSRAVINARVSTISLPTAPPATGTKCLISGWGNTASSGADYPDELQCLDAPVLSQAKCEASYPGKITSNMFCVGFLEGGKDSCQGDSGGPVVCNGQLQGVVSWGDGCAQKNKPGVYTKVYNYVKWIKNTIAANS
Chain of Acrosin (P10323 20-42 limits assumed): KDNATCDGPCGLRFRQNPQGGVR
Chain of Acrosin (P10323 43-343 limits assumed): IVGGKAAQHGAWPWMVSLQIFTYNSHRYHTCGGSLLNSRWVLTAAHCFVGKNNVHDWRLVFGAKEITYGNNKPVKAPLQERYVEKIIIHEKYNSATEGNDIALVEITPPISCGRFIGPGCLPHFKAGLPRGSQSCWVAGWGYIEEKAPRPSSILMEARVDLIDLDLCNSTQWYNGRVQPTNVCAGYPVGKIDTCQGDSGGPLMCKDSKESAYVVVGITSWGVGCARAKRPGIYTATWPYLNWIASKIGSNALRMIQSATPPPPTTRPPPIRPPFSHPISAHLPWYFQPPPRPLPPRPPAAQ

As to `CC(C)(C)c1ccc(OC(=O)c2ccc(NC(=N)N)cc2)cc1`, the IC50 at Acrosin came to 28.5 nM; at Serine protease 1 it was 17.1 nM.
In the same order, the values of `CCCCOc1ccc(OC(=O)c2ccc(NC(=N)N)cc2)cc1` are 11.4 nM and 22.3 nM.
In the same order, the values of `COc1ccc(OC(=O)c2ccc(NC(=N)N)cc2)cc1` are 16.3 nM and 19 nM.
In the same order, the values of `COc1ccccc1OC(=O)c1ccc(NC(=N)N)cc1` are 27.3 nM and 87.6 nM.
In the case of `COC(=O)c1ccccc1OC(=O)c1ccc(NC(=N)N)cc1`, the LD50 at 24 h in series [1] was determined as 750 mg/kg. For the same compound, the IC50 worked out at 12.9 nM at Acrosin and 65 nM at Serine protease 1.
As to `CC(C)c1ccc(OC(=O)c2ccc(NC(=N)N)cc2)cc1`, the IC50 at Acrosin came to 6.6 nM; at Serine protease 1 it was 17.2 nM.
With `Cc1ccc(C(C)C)c(OC(=O)c2ccc(NC(=N)N)cc2)c1.Cc1ccc(S(=O)(=O)O)cc1`, the 50% lethal dose (LD50) at 24 h in series [1] was greater than 2000 mg/kg. The IC50 at Acrosin turned out to be 300 nM; on Serine protease 1, 500 nM.
The corresponding values for `C=CCc1ccc(OC(=O)c2ccc(NC(=N)N)cc2)c(OC)c1` are 870 mg/kg, 13.7 nM and 8.4 nM.
In the case of `N=C(N)Nc1ccc(C(=O)Oc2ccccc2)cc1`, the values for the IC50 on Acrosin and at Serine protease 1 were 5.6 nM and 23.4 nM, respectively.
In the same order, the values of `N=C(N)Nc1ccc(C(=O)Oc2cccc(C(F)(F)F)c2)cc1` are 38.5 nM and 92.2 nM.
In the same order, the values of `Cc1ccc(OC(=O)c2ccc(NC(=N)N)cc2)cc1` are 3.3 nM and 19.5 nM.
The corresponding values for `N#Cc1ccc(OC(=O)c2ccc(NC(=N)N)cc2)cc1` are 1.2 nM and 1.6 nM.
As for `N=C(N)Nc1ccc(C(=O)Oc2ccc(C(F)(F)F)cc2)cc1`, the IC50 on Acrosin stood at 33 nM; on Serine protease 1, 16.4 nM.
Turning to `N=C(N)Nc1ccc(C(=O)Oc2ccc(Cl)cc2)cc1`, the IC50 was determined as 3 nM on Acrosin and 8.2 nM on Serine protease 1.
Regarding `COc1cccc(OC(=O)c2ccc(NC(=N)N)cc2)c1`, the IC50 at Acrosin was determined as 17.6 nM; on Serine protease 1, 16.5 nM.
With `N=C(N)Nc1ccc(C(=O)Oc2ccc(Br)cc2)cc1`, the figures for the IC50 on Acrosin and on Serine protease 1 were 3.5 nM and 3.9 nM, respectively.
Consider `CCCCCCc1ccc(OC(=O)c2ccc(NC(=N)N)cc2)cc1O`, for which, in series [1], the median lethal dose (LD50) at 24 h came out at 620 mg/kg. The IC50 at Acrosin stood at 99.7 nM; on Serine protease 1, 18.5 nM.
In the same order, the values of `CC(=O)Nc1ccc(OC(=O)c2ccc(NC(=N)N)cc2)cc1.Cl` are 850 mg/kg, 8 nM and 23.7 nM.
The corresponding values for `CCOC(=O)c1ccc(OC(=O)c2ccc(NC(=N)N)cc2)cc1.Cl` are 300 mg/kg, 9.3 nM and 1.6 nM.
On to `COC(=O)c1cccc(OC(=O)c2ccc(NC(=N)N)cc2)c1`, for which the IC50 on Acrosin turned out to be 5.4 nM; at Serine protease 1 it was 27.1 nM.
In the same order, the values of `N#Cc1cccc(OC(=O)c2ccc(NC(=N)N)cc2)c1` are 7.2 nM and 3.8 nM.
In the case of `Cl.N=C(N)Nc1ccc(C(=O)Oc2cccc3cccnc23)cc1`, the LD50 at 24 h in series [1] worked out at 240 mg/kg. In addition, the results for the IC50 on Acrosin and on Serine protease 1 were 19.8 nM and 27.7 nM, respectively.
On to `Cl.N=C(N)Nc1ccc(C(=O)Oc2ccccc2C(N)=O)cc1`, for which the 50% lethal dose (LD50) at 24 h in series [1] was greater than 1000 mg/kg. Besides, the IC50 on Acrosin and on Serine protease 1 was 300 nM each time.
With `COC(=O)c1ccc(OC(=O)c2ccc(NC(=N)N)cc2)cc1.Cl`, the median lethal dose (LD50) at 24 h in series [1] came to 235 mg/kg. The figures for the IC50 at Acrosin and on Serine protease 1 were 0.67 nM and 1.5 nM, respectively.

Source of the values: ChEMBL document CHEMBL1123155, “Synthesis and inhibition of human acrosin and trypsin and acute toxicity of aryl 4-guanidinobenzoates” (J Med Chem, 1986).
